According to ChEMBL document CHEMBL1152607, “Tetraiodobenzimidazoles are potent inhibitors of protein kinase CK2” (Bioorg Med Chem, 2009):
Activity calls are given as the source filed them. The calls are words filed in the database; no cut-off is given here.

Biological target: not listed separately
Experiment: Inhibition of rat liver Casein kinase 2
Outline: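 Ki from Lineweaver–Burk plots: peptide fixed, ATP increasing, with or without several inhibitor concentrations. Alternatively derived from IC50 via the Cheng–Prusoff relationship.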

SMILES | Ki
FC(F)(F)c1nc2c(I)c(I)c(I)c(I)c2[nH]1 | 0.12 µM
OCCNc1nc2c(Br)c(Br)c(Br)c(Br)c2[nH]1 | 0.14 µM
Clc1nc2c(Br)c(Br)c(Br)c(Br)c2[nH]1 | 0.25 µM
Brc1c(I)c(Br)c2nc[nH]c2c1I | 0.075 µM
O=c1[nH]c2c(I)c(I)c(I)c(I)c2[nH]1 | 0.05 µM
FC(F)(F)C(F)(F)c1nc2c(Br)c(Br)c(Br)c(Br)c2[nH]1 | 0.2 µM
OCCNc1nc2c(I)c(I)c(I)c(I)c2[nH]1 | 0.027 µM
NNC(=O)Cn1cnc2c(I)c(I)c(I)c(I)c21 | 0.16 µM
Clc1c(Cl)c(I)c2[nH]cnc2c1I | 0.46 µM
FC(F)(F)C(F)(F)c1nc2c(I)c(I)c(I)c(I)c2[nH]1 | 0.07 µM
Ic1c(I)c(I)c2[nH]cnc2c1I | 0.023 µM
CNC(=O)Cn1cnc2c(Br)c(Br)c(Br)c(Br)c21 | 1.91 µM
Brc1nc2c(I)c(I)c(I)c(I)c2[nH]1 | 0.09 µM
O=C(O)Cn1cnc2c(Br)c(Br)c(Br)c(Br)c21 | 1.34 µM
Brc1nc2c(Br)c(Br)c(Br)c(Br)c2[nH]1 | 0.37 µM
Cc1nc2c(I)c(Cl)c(Cl)c(I)c2[nH]1 | 0.33 µM
Clc1nc2c(I)c(I)c(I)c(I)c2[nH]1 | 0.12 µM

SMILES | Ki
Clc1c(I)c(Cl)c2nc[nH]c2c1I | 0.59 µM
Brc1c(Br)c(Br)c2[nH]cnc2c1Br | 0.3 µM
FC(F)(F)c1nc2c(Br)c(Br)c(Br)c(Br)c2[nH]1 | 0.37 µM
O=C(O)Cn1cnc2c(I)c(I)c(I)c(I)c21 | 0.14 µM
Cc1nc2c(I)c(I)c(I)c(I)c2[nH]1 | 0.024 µM
Brc1c(I)c(I)c2[nH]cnc2c1I | 0.1 µM
CNC(=O)Cn1cnc2c(I)c(I)c(I)c(I)c21 | 0.18 µM
CCc1nc2c(I)c(I)c(I)c(I)c2[nH]1 | 0.019 µM
O=C(O)CSc1nc2c(I)c(I)c(I)c(I)c2[nH]1 | 0.054 µM
NC(=O)Cn1cnc2c(Br)c(Br)c(Br)c(Br)c21 | 1.45 µM
S=c1[nH]c2c(Br)c(Br)c(Br)c(Br)c2[nH]1 | 0.2 µM
NNC(=O)Cn1cnc2c(Br)c(Br)c(Br)c(Br)c21 | 1.51 µM
S=c1[nH]c2c(I)c(I)c(I)c(I)c2[nH]1 | 0.05 µM
Clc1c(I)c(I)c2[nH]cnc2c1I | 0.16 µM
NC(=O)Cn1cnc2c(I)c(I)c(I)c(I)c21 | 0.13 µM
O=C(O)CSc1nc2c(Br)c(Br)c(Br)c(Br)c2[nH]1 | 0.12 µM
O=c1[nH]c2c(Br)c(Br)c(Br)c(Br)c2[nH]1 | 0.18 µM

Species: Rattus norvegicus
Experiment: (§1) Noncompetitive inhibition of rat liver Casein kinase 2 using 80 uM ATP and increasing phosphoacceptor substrate by Lineweaver-Burke plot

SMILES | Activity
Ic1c(I)c(I)c2[nH]cnc2c1I | Active

Biological target: not listed separately
Experiment: as §1

SMILES | Ki
Clc1c(Cl)c(Cl)c2[nH]cnc2c1Cl | 21 µM
